Active and inactive are the calls of the source. The calls are words filed in the database; no cut-off is given here.
How the values were obtained:
[1] = Antioxidant activity assessed as DPPH radical scavenging activity shaken for 1 min and incubated under dark condition for 30 mins by spectrophotometric analysis; assay type: functional
How it was run: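 DPPH at 0.004% w/v and compounds were made in methanol, mixed 1.5 mL to 1 mL, shaken 1 min at 37 °C, then kept 30 min in the dark. Absorbance was read at 517 nm and % scavenging calculated against a DPPH-plus-methanol control. […] Triplicate, mean.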

[2] = target: T1, Xanthine dehydrogenase/oxidase (Bos taurus, UniProt P80457); test: Inhibition of bovine milk xanthine oxidase using xanthine as substrate preincubated for 5 mins followed by substrate addition by UV-visible spectrophotometry
T1 sequence (P80457 whole entry): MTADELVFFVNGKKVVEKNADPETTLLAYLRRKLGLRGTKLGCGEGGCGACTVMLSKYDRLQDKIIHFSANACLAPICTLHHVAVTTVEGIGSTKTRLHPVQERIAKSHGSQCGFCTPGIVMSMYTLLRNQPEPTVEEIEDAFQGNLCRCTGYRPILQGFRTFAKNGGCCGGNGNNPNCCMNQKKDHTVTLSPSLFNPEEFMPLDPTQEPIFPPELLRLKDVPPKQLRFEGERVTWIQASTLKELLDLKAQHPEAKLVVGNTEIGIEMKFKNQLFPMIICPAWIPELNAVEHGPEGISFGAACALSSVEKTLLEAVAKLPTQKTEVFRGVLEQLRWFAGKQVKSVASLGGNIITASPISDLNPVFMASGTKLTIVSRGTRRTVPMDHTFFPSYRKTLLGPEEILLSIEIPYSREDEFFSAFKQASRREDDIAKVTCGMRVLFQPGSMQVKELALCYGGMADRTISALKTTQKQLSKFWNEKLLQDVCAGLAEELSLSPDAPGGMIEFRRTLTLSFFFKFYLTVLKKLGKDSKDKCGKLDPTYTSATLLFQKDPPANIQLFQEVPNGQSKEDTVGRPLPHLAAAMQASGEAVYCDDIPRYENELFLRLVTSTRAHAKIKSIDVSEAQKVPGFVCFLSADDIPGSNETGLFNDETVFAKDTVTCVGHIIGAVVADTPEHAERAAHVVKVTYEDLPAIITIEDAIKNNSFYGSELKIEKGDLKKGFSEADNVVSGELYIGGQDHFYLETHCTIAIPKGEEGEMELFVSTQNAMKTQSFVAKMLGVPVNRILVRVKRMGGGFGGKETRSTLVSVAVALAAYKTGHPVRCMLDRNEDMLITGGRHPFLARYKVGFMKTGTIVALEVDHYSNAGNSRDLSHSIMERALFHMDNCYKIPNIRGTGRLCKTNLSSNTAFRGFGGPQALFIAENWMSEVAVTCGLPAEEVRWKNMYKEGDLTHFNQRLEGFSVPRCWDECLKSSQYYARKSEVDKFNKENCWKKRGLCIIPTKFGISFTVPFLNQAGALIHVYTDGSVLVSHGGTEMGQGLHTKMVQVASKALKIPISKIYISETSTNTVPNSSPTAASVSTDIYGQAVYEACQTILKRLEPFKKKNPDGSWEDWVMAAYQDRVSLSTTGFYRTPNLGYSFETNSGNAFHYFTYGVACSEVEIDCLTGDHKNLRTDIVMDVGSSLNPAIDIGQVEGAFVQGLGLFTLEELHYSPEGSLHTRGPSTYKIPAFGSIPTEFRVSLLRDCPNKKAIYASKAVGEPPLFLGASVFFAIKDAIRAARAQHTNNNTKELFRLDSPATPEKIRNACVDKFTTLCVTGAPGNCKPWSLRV

[3] = tested on: Mus musculus; test: Anti-hyperuricemic effect in Swiss albino mouse model of potassium oxonate-induced hyperuricemia model assessed as serum uric acid level at 1 to 10 mg/kg, po treated 1 hr post potassium oxonate addition and measured after 30 mins by ERBA method (reference value: 5.9 +/- 0.42 mg/dl); assay type: functional
How it was run: (§1)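 Male Swiss albino mice, […], 25–30 g, n = 6 per group, fasted 6 h from feed. Xanthine 500 mg/kg was given orally, then potassium oxonate 300 mg/kg ip 30 min later, both in 0.5% CMC. Compounds were dosed orally 1 h after oxonate. Retro-orbital blood was drawn 2 h after PO+Xn, and serum uric acid was read by kit at 505 nm (5 min, 37 °C). Mean ± S.E.M., ANOVA/Tukey.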

[4] = tested on: Mus musculus; test: Anti-hyperuricemic effect in Swiss albino mouse model of potassium oxonate-induced hyperuricemia model assessed as serum uric acid level at 5 mg/kg, po treated 1 hr post potassium oxonate addition and measured after 30 mins by ERBA method (reference value: 5.9 +/- 0.42 mg/dl); assay type: functional; how it was run: as §1
[5] = tested on: Mus musculus; test: Anti-hyperuricemic effect in Swiss albino mouse model of potassium oxonate-induced hyperuricemia model assessed as reduction in serum uric acid level treated orally 1 hr post potassium oxonate addition and measured after 30 mins by ERBA method; assay type: functional, organism-based; how it was run: as §1
[6] = tested on: Mus musculus; test: Anti-hyperuricemic effect in Swiss albino mouse model of potassium oxonate-induced hyperuricemia model assessed as reduction in serum uric acid level at 0.55 mg/kg, po treated 1 hr post potassium oxonate addition and measured after 30 mins by ERBA method; assay type: functional, organism-based; conditions: 0.5 mg/kg, in the assay text read “0.5 mg/kg” for “0.55 mg/kg”; how it was run: as §1
[7] = Acute toxicity in potassium oxonate-induced Swiss albino mouse hyperuricemic model assessed as induction of abnormal behavior at 2000 mg/kg, po measured after 24 hrs; conditions: in vivo
[8] = tested on: Mus musculus; test: Anti-hyperuricemic effect in Swiss albino mouse model of potassium oxonate-induced hyperuricemia model assessed as serum uric acid level at 10 mg/kg, po treated 1 hr post potassium oxonate addition and measured after 30 mins by ERBA method (reference value: 5.9 +/- 0.42 mg/dl); assay type: functional
[9] = target: T1, Xanthine dehydrogenase/oxidase; test: Competitive mixed type inhibition of bovine milk xanthine oxidase using xanthine as substrate preincubated for 5 mins followed by substrate addition by UV-visible spectrophotomety based Lineweaver-Burk plot analysis; conditions: cattle
How it was run: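 Bovine milk xanthine oxidase was assayed in 50 mM potassium phosphate (pH 7.6) at 25 °C, with uric acid formation followed at 293 nm. Enzyme was preincubated 5 min with inhibitor in 1% v/v DMSO, and the reaction was started with xanthine. Inhibition mode came from Lineweaver–Burk plots.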

IC50 [1] | IC50 [2] | Structure (SMILES) | further results
> 20 µM | > 20 µM | O=c1cc(-c2cccc([N+](=O)[O-])c2)oc2ccc3ccccc3c12 | 
9.9 µM | 16.8 µM | O=c1cc(-c2ccccc2Br)oc2c1ccc1ccccc12 | 
> 20 µM | > 20 µM | O=c1cc(-c2cccc(F)c2)oc2ccc3ccccc3c12 | 
> 20 µM | > 20 µM | O=c1cc(-c2cccc(Cl)c2)oc2ccc3ccccc3c12 | 
> 20 µM | 8.9 µM | O=c1cc(-c2ccc(Br)cc2)oc2ccc3ccccc3c12 | Activity [3]: 1.8 to 2.8 mg/dL; Activity [4]: Active; Activity [5]: Dose-dependent effect; inhibition [6]: inactive
10.1 µM | > 20 µM | O=c1cc(-c2cccc(F)c2)oc2c1ccc1ccccc12 | 
5.55 µM | > 20 µM | O=c1cc(-c2cc([N+](=O)[O-])cc([N+](=O)[O-])c2)oc2c1ccc1ccccc12 | 
> 20 µM | > 20 µM | O=c1cc(-c2ccccc2I)oc2ccc3ccccc3c12 | 
> 20 µM | 14.7 µM | O=c1cc(-c2ccccc2F)oc2ccc3ccccc3c12 | 
0.35 µM | 8.93 µM | O=c1cc(-c2ccc(Br)cc2)oc2c1ccc1ccccc12 | Activity [3]: 1.8 to 2.8 mg/dL; Activity [5]: Dose-dependent effect; inhibition [6]: inactive
> 20 µM | 18.6 µM | O=c1cc(-c2cccc(Cl)c2Cl)oc2ccc3ccccc3c12 | 
> 20 µM | > 20 µM | O=c1cc(-c2cccc(Br)c2)oc2ccc3ccccc3c12 | 

Continued, molecule first:

Structure (SMILES) | IC50 [1] | IC50 [2] | further results
O=c1cc(-c2ccccc2I)oc2c1ccc1ccccc12 | 7.33 µM | 19.4 µM | 
O=c1cc(-c2cccc([N+](=O)[O-])c2)oc2c1ccc1ccccc12 | 8.24 µM | > 20 µM | 
O=c1cc(-c2cc(F)cc(F)c2)oc2ccc3ccccc3c12 | > 20 µM | 7.67 µM | Activity [3]: 1.8 to 2.8 mg/dL; Activity [4]: Active; Activity [5]: Dose-dependent effect; inhibition [6]: inactive; Activity [7]: Non-Toxic
O=c1cc(-c2cccc(Br)c2)oc2c1ccc1ccccc12 | 5.98 µM | > 20 µM | 
COc1ccc(-c2cc(=O)c3c(ccc4ccccc43)o2)cc1 | > 20 µM | > 20 µM | 
O=c1cc(-c2cccc(Cl)c2Cl)oc2c1ccc1ccccc12 | 10.9 µM | > 20 µM | 
Cc1nc(-c2ccc(OCC(C)C)c(C#N)c2)sc1C(=O)O [FEBUXOSTAT] |  |  | Activity [4]: 1.5 mg/dL
O=c1cc(-c2ccc([N+](=O)[O-])cc2)oc2c1ccc1ccccc12 | 0.62 µM | 1.95 µM | Activity [5]: Dose-dependent effect; Activity [8]: inactive
O=c1cc(-c2ccc([N+](=O)[O-])cc2)oc2ccc3ccccc3c12 | > 20 µM | 5.21 µM | Activity [5]: Dose-dependent effect; Activity [8]: Active; inhibition (INH) [9]: Active
Oc1ncnc2[nH]ncc12 [ALLOPURINOL] |  |  | Activity [8]: 1.8 mg/dL
Cc1ccc(-c2cc(=O)c3c(ccc4ccccc43)o2)cc1 | > 20 µM | > 20 µM | 
O=c1cc(-c2ccccc2)oc2ccc3ccccc3c12 [BETA-NAPHTHOFLAVONE] | > 20 µM | > 20 µM | 
O=c1cc(-c2ccccc2Br)oc2ccc3ccccc3c12 | > 20 µM | 17.1 µM | 
Cc1ccc(-c2cc(=O)c3ccc4ccccc4c3o2)cc1 | 6.5 µM | > 20 µM | 
O=c1cc(-c2ccc(F)cc2)oc2c1ccc1ccccc12 | 0.83 µM | 0.62 µM | Activity [5]: Dose-dependent effect; Activity [8]: inactive
O=c1cc(-c2cc(F)cc(F)c2)oc2c1ccc1ccccc12 | 3.14 µM | 6.95 µM | Activity [3]: 1.8 to 2.8 mg/dL; Activity [5]: Dose-dependent effect; inhibition [6]: inactive
O=c1cc(-c2ccc(F)cc2)oc2ccc3ccccc3c12 | > 20 µM | 12.4 µM | 
O=c1cc(-c2cc([N+](=O)[O-])cc([N+](=O)[O-])c2)oc2ccc3ccccc3c12 | > 20 µM | > 20 µM | 
COc1ccc(-c2cc(=O)c3ccc4ccccc4c3o2)cc1 | 4.27 µM | 18.9 µM | 
O=c1cc(-c2cccc(Cl)c2)oc2c1ccc1ccccc12 | 7.75 µM | > 20 µM | 
O=c1cc(-c2ccccc2F)oc2c1ccc1ccccc12 | 4.73 µM | 4.94 µM | Activity [3]: 1.8 to 2.8 mg/dL; Activity [5]: Dose-dependent effect; inhibition [6]: inactive; Activity [7]: Non-Toxic
O=c1cc(-c2ccccc2)oc2c1ccc1ccccc12 [ALPHA-NAPHTHOFLAVONE] | 15.6 µM | > 20 µM | 

— ChEMBL document CHEMBL4480371, “Benzoflavone derivatives as potent antihyperuricemic agents” (Medchemcomm, 2019)
